# ANO1 activ = mouse TMEM16A channel activation, primary screen; HEK293 TMEM16A/YFP-H148Q/I152L, iodide quench fluorescence; active compounds read low; B-score at 10 µM; 0.3% of 340,000 active; AID 623877;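 active = fluorescence-ratio B-score plate-corrected deviation score at least 3 library SD below zero, with starting fluorescence score within 5 deviations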;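 note: channel opened by trigger with iodide after compound preincubation; score built on the fluorescence ratio of max minus min over baseline; more negative score means more quench and so TMEM16A activation or potentiation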
# Target sequence (Q8BHY3 whole entry, looked up): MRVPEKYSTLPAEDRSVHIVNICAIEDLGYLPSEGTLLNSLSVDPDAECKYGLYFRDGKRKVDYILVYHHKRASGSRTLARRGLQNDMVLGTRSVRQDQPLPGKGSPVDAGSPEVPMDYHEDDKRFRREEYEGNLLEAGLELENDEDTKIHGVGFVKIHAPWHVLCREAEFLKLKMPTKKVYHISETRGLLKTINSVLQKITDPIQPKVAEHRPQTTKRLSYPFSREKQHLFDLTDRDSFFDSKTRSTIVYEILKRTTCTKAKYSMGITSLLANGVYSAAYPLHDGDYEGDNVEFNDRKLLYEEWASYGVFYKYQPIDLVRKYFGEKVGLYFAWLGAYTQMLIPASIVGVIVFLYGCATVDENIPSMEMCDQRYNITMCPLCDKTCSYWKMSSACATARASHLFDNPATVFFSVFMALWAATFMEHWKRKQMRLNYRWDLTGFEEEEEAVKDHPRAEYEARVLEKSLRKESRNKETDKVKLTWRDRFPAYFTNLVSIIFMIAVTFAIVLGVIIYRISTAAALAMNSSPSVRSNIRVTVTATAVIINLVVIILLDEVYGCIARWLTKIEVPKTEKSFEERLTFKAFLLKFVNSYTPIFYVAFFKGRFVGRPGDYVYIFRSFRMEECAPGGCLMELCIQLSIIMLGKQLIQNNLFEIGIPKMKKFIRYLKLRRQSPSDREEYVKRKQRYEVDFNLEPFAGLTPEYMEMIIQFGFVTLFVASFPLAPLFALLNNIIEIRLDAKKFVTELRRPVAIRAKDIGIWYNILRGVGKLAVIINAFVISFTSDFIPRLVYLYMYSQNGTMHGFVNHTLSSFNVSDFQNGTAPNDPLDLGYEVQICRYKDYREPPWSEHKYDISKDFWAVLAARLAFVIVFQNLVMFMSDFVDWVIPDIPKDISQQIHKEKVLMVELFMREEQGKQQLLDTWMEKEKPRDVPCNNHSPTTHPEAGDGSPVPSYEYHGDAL
# UBC13 inh = inhibitors of human UBC13 polyubiquitin chain formation; P61088; TR-FRET; inhibition, % at 20 µM; 0.47% of 330,000 active; in the data active = inhibition above about 45%, passing the limit was not always enough
# DNA FID counter = displaces DNA intercalator in HCV helicase counter-screen | 0.17% of 290,000 active | DNA fluorescent intercalator displacement, fluorescence | AID 1845 | inhibition, % at 7.9 µM; in the data active = inhibition above about 37%;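 note: higher means more ethidium bromide displaced from hairpin DNA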
# Apaf-1 inh = blocks human Apaf-1 apoptosome activity | 0.71% of 330,000 active | inhibition, % at 20 µM | reconstituted apoptosome caspase-3 activity, DEVD-Rh110 fluorescence | O14727; active = inhibition of at least 40% at 20 µM
#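 System – cell-free apoptosome with Apaf-1, procaspase-3 and caspase-9 · Buffer or medium – pH 7.5 Hepes buffer with CHAPS, BSA, DTT · Also added – cytochrome c with DEVD-Rh110 · Times – 30 min compound preincubation, 50 min activation, room temperature · Technique – Rh110 fluorescence intensity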
# TMEM16A inh = mouse TMEM16A channel inhibition, primary screen; HEK293 TMEM16A/YFP iodide influx fluorescence, ionomycin; normalized B-score (activity score, 25-100; higher = stronger inhibition) at 10 µM; 1.2% of 310,000 active; AID 588511;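 active = ratio plate-corrected score three or more library SD toward inhibition, starting fluorescence score within five deviations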;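 note: score derived from kinetic fluorescence span divided by baseline fluorescence per well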
# Numbers stand for hits; – = inactive; · = no result given. Sampled rows, rich in hits. Any-hit rate of the full collection: about 2.4%.
SMILES,ANO1 activ,UBC13 inh,DNA FID counter,Apaf-1 inh,TMEM16A inh
CS(=O)(=O)N(CC(=O)NCc1ccncc1)C1CCCCC1,–,–,–,–,–
CCOCC(=O)Nc1cc(Cl)c(OC)cc1OC,·,–,–,–,–
CC(NC(=O)c1cc2cc(Br)ccc2oc1=N)c1ccccc1 (configuration not stated),–,–,–,–,25
CNC[C@@H]1Oc2ccc(NC(=O)Nc3cccc4ccccc34)cc2C(=O)N([C@@H](C)CO)C[C@@H]1C,·,48,·,57,·
Cc1cc(C)c(NC(=O)CNC(=O)CN(C)Cc2ccc(Br)s2)c(C)c1,–,–,·,–,·
CCN(C(=S)NCCOC)c1cccc2ccccc12,–,–,–,–,–
O=C1NCN(c2ccccc2)C12CCN(CCCC(c1ccc(F)cc1)c1ccc(F)cc1)CC2,–,–,–,55,–
CC1=NN(c2ccc(C(=O)O)cc2)C(=O)/C1=C/c1ccc(-c2ccccc2F)o1,–,–,–,58,100
O=C(O)Cn1nnc(-c2ccc(OCc3ccccc3)cc2)n1,–,·,–,·,–
O=C(CN1c2cccc3cccc(c23)S1(=O)=O)Nc1ccccc1F,-7.79,–,–,–,–
O=C(NCc1ccccc1Cl)c1ccc(S(=O)(=O)Nc2cccc(C(F)(F)F)c2)cc1,–,–,–,–,100
COc1ccc2cc3[n+](cc2c1OC)CCc1cc2c(cc1-3)OCO2,–,–,–,–,–
COc1cc(Cl)c(NC2=CC(=O)C(=O)c3ccccc32)c(OC)c1,–,–,·,92,·
COc1cc(C(=O)NC(=S)NNC(=O)[C@H]2C[C@@H]2c2ccccc2)cc(OC)c1OC,–,–,–,–,25
COc1ccc(CCNc2nc(-c3ccccn3)cs2)cc1OC,-6.2,–,–,–,–
CN(C)CCCNC(=O)/C(=C\c1ccc(-c2cccc([N+](=O)[O-])c2)o1)NC(=O)c1ccccc1,–,–,44,–,–
CCN1CCN(CCNC(=O)c2ccc(/C=C3/Sc4ccccc4N(Cc4cccc(Cl)c4)C3=O)cc2)CC1,–,–,39,–,–
CC(Oc1ccc(F)cc1)C(=O)Nc1ccccc1N1CCCCC1 (configuration not stated),-21.2,–,–,–,–
CCOC(=O)c1nc(C)c(C(C)=O)s1,–,–,·,–,–
CCOC(=O)CN1CC23C=CC(O2)C(C(=O)NCCc2ccccc2)C3C1=O (configuration not stated),-11,–,–,–,–
Cc1ccc(S(=O)(=O)N2[C@@H](c3cccc(Cl)c3)C(C(=O)O)=CC[C@H]2c2cccc(C)c2)cc1,–,–,·,–,25
CCC(C)c1ccccc1NC(=O)CN1CCN(C/C=C/c2ccccc2)CC1 (configuration not stated),–,–,–,–,–
COCCn1c(SCC(=O)NC2CC2)nnc1-c1ccc(Cl)cc1,–,–,·,–,·
COc1ccc(-c2nnn(Cc3ccccc3)n2)cc1OC,–,–,–,–,–
Cc1ccc(/C=C/S(=O)(=O)NCCC(=O)NCc2ccc(F)cc2)cc1,-41.8,–,·,–,·
SMILES,ANO1 activ,UBC13 inh,DNA FID counter,Apaf-1 inh,TMEM16A inh
CC(=O)Nc1ccc2nc(CN3CCN(CC=C(C)C)C(CCO)C3)ccc2c1 (configuration not stated),–,–,–,–,–
Cc1ccc(NC(=O)Nc2ccc(Cl)cn2)cc1,-5.9,·,–,·,·
COCC(=O)NCc1ccc2c(c1)cc(C)n2C,–,–,–,–,–
O=C(O)C(Cc1ccc(Cl)cc1)NS(=O)(=O)c1ccc(Cl)cc1 (configuration not stated),–,–,–,–,–
N#Cc1ccccc1S(=O)(=O)N1CCN(CC(O)c2ccccc2)CC1 (configuration not stated),–,–,–,–,–
Cc1ccc(OC/C(O)=C(\C#N)c2nc3ccccc3s2)cc1,–,–,–,–,100
COc1ccc(CN2CCC(=O)N([C@H](CO)c3ccccc3)CC2)cc1,-11,–,–,–,–
COc1cc(/C=C2/SC(=S)N(Cc3ccccc3)C2=O)ccc1O,–,–,–,–,–
O=C(Cn1cnc(S(=O)(=O)N2CCCCC2)c1)Nc1ccc(OC(F)(F)F)cc1,–,–,–,–,–
COc1ccc(-c2[nH]ncc2CNCCn2cccn2)c(F)c1,–,–,–,–,–
Cc1cccc(-c2nc(NCCCN3CCOCC3)c3ccccc3n2)c1,–,–,53,–,–
CC1(C)SC(=S)N(/N=C/c2ccc(O)cc2)C1N(O)C(=O)Nc1ccc([N+](=O)[O-])cc1 (configuration not stated),–,–,–,–,100
Cc1cccc2c1N(C(=O)CN1C(=O)c3ccccc3C1=O)C(C)(C)c1ssc(=S)c1-2,–,–,–,–,–
COc1cc(CN(C(C)=O)c2ccccc2C(=O)O)ccc1[N+](=O)[O-],–,·,·,·,·
Cc1c(O)nc(SC2CC(=O)N(c3ccccc3)C2=O)[nH]c1=O (configuration not stated),–,–,–,–,–
O=C(NC1=NC2CCCCC2N1)c1ccccc1 (configuration not stated),-6.59,–,–,–,–
Cc1ccc(C(=O)N/C(=C\c2ccc(-c3ccccc3[N+](=O)[O-])o2)C(=O)NCCCN2CCOCC2)cc1,–,–,–,65,–
COc1ccccc1NS(=O)(=O)c1cc(-c2cc(C)no2)ccc1OC,–,–,–,–,100
COCCNC(=O)COC(=O)c1[nH]c(C)c(C(C)=O)c1C,–,–,–,–,100
CC1(C)CC(NC(=O)COc2ccc3ccc(=O)oc3c2)CC(C)(C)N1,–,–,–,–,–
Nc1ncnc(Nc2ccccc2Cl)n1,–,–,–,–,–
NCCNc1ccc([N+](=O)[O-])c(Sc2nc3ccccc3[nH]2)c1,–,–,–,–,–
CCn1cc(/C=C(\NC(=O)c2ccc(OC)c(OC)c2)C(=O)NCCCN2CCOCC2)c2ccccc21,-43,–,–,–,·
O=C(NN=Cc1cc([N+](=O)[O-])ccc1O)c1cccc2ccccc12,–,·,·,·,·
COc1ccc(-c2csc(NC(=O)CSc3nc(C)cs3)n2)cc1,–,–,–,–,–
Cc1ccc(C(=O)N/C(=C\c2ccc(-c3ccc(Br)cc3)o2)C(=O)NCCCN(C)C)cc1,-8.2,72,–,–,–
CCN1CCN(C(=O)C2CCN(c3nnc(C)c4c(C)n(-c5ccc(C)cc5)nc34)CC2)CC1,–,–,43,–,–

# Assay outcomes: PubChem BioAssay, several laboratories
